Measured values published in ChEMBL document CHEMBL1140909 (J Med Chem, 2009).
pKi: −log10 of the molar value. Activity calls are given as the source filed them. No cut-off for these calls is given here.

Legend:
HUVEC [1] = test: Stimulation of angiogenesis of HUVEC assessed as increase in cord length formation after 36 hrs by Matrigel based tube formation assay; assay type: functional, cell-based; details: Homo sapiens
How it was run: (§1)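 HUVEC or CB1 siRNA-knockdown HUVEC at 90% confluence harvested with versene, spun 600g 5 min, resuspended in serum-free RPMI 1640 with drug (optionally 1 µM O-1918); 40 000 cells/well on gelled 1:1 RPMI/Matrigel, with or without UV irradiation, 36 h at 37 °C. Fixed with Diff-Quick; total tube length from three random 10× fields; triplicate, three experiments; percent increase over vehicle, mean ± SEM; bFGF 5 ng/mL positive control.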

HUVEC [2] = test: Stimulation of angiogenesis of irradiated HUVEC assessed as increase in cord length formation after 36 hrs by Matrigel based tube formation assay; assay type: functional, cell-based; details: Homo sapiens; how it was run: as §1
[3] = target: Matrix metalloproteinase-9 (Homo sapiens) (UniProt P14780); test: Stimulation of MMP9 activity in CB1 receptor knockout HUVEC assessed as increase in enzyme activity at 1 uM relative to control; assay type: cell-based
Matrix metalloproteinase-9 (Homo sapiens), sequence (P14780 whole entry): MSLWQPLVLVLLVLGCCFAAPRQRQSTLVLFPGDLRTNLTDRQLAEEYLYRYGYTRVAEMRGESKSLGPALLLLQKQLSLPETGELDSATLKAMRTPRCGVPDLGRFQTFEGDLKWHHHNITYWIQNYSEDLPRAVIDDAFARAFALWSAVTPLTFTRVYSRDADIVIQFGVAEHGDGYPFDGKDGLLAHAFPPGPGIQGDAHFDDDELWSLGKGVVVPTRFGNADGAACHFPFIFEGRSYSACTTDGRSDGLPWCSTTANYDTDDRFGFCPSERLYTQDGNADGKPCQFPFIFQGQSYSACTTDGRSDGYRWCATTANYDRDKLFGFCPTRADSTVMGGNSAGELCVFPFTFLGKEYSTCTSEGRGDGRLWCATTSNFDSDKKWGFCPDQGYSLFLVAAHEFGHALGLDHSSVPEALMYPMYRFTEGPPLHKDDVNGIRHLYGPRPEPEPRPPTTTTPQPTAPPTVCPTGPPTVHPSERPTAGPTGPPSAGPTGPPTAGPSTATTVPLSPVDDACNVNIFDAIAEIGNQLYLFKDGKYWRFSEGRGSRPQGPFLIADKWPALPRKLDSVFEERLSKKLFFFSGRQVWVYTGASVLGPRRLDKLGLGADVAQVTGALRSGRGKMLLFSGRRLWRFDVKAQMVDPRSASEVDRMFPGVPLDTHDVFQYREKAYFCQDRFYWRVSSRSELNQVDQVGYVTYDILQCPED
How it was run: (§2)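 HUVEC or CB1 siRNA-knockdown HUVEC (electroporated, 1.5 µg siRNA) grown to 90% confluence in six-well plates, treated with drug (optionally with 1 µM O-1918) with or without UV irradiation (1-15 min, 280-315 nm), 24 h at 37 °C. Conditioned media mixed with DQ gelatin (6 µg/mL), 24 h at 37 °C dark; fluorescence 485/530 nm against collagenase standard curve; triplicate; percent over vehicle, mean ± SEM of three experiments.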

[4] = target: 72 kDa type IV collagenase (Homo sapiens) (UniProt P08253); test: Stimulation of MMP2 activity in CB1 receptor knockout HUVEC assessed as increase in enzyme activity in presence of 1 uM anandamide receptor antagonist O-1918 relative to control; assay type: functional, cell-based; how it was run: as §2
72 kDa type IV collagenase (Homo sapiens), sequence (P08253 110-660 limits assumed): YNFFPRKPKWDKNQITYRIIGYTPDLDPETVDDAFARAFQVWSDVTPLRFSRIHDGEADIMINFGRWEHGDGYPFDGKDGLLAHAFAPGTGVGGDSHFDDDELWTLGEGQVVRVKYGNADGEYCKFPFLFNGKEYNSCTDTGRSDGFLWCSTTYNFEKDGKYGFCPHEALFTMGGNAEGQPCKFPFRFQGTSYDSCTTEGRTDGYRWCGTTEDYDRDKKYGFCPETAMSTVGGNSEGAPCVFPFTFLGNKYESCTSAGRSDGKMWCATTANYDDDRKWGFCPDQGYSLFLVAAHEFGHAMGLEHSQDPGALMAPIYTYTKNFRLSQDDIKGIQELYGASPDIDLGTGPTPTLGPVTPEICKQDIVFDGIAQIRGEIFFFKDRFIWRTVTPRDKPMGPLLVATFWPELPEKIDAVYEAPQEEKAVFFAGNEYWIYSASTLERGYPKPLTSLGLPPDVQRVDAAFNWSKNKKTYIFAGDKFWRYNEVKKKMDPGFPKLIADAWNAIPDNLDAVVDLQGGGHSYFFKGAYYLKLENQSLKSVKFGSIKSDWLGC

[5] = target: Matrix metalloproteinase-9 (Homo sapiens) (UniProt P14780); test: Stimulation of MMP9 activity in CB1 receptor knockout HUVEC assessed as increase in enzyme activity in presence of 1 uM anandamide receptor antagonist O-1918 relative to control; assay type: functional, cell-based; how it was run: as §2
HUVEC [6] = test: Increase in cell migration of irradiated HUVEC at 10 nM relative to control; assay type: functional, Homo sapiens
How it was run: (§3)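 Cells harvested with versene, resuspended in RPMI 1640 with 0.1% BSA; 30 000 cells loaded in bottom well of 48-well microchemotaxis chamber under collagen IV-coated (0.1 mg/mL) 10 µm polyester filter, inverted 2 h at 37 °C; upper wells given drug in RPMI/0.1% BSA, 6 h at 37 °C. Filters fixed and stained with Diff-Quick; migrated cells counted at well centre, ×20. UV irradiation 1-15 min at 280-315 nm, 10 in. distance.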

HUVEC [7] = test: Increase in cell migration of irradiated HUVEC at 100 nM relative to control; assay type: functional, Homo sapiens; how it was run: as §3
HUVEC [8] = test: Increase in cell migration of irradiated HUVEC at 1 uM relative to control; assay type: functional, Homo sapiens; how it was run: as §3
HUVEC [9] = test: Stimulation of angiogenesis of irradiated CB1 receptor knockout HUVEC assessed as increase in cord length formation after 36 hrs at 10 nM by Matrigel based tube formation assay; assay type: functional, Homo sapiens; how it was run: as §1
HUVEC [10] = test: Stimulation of angiogenesis of irradiated CB1 receptor knockout HUVEC assessed as increase in cord length formation after 36 hrs at 100 nM by Matrigel based tube formation assay; assay type: functional, Homo sapiens; how it was run: as §1
HUVEC [11] = test: Stimulation of angiogenesis of irradiated CB1 receptor knockout HUVEC assessed as increase in cord length formation after 36 hrs at 1 uM by Matrigel based tube formation assay; assay type: functional, Homo sapiens; how it was run: as §1
HUVEC [12] = test: Stimulation of angiogenesis of CB1 receptor knockout HUVEC assessed as increase in cord length formation after 36 hrs by Matrigel based tube formation assay; assay type: functional, Homo sapiens; how it was run: as §1
HUVEC [13] = test: Stimulation of angiogenesis of irradiated CB1 receptor knockout HUVEC assessed as increase in cord length formation after 36 hrs at 1 uM in presence of 1 uM anandamide receptor antagonist O-1918 by Matrigel based tube formation assay; assay type: functional, cell-based; details: Homo sapiens; how it was run: as §1
HUVEC [14] = test: Stimulation of angiogenesis of CB1 receptor knockout irradiated HUVEC assessed as increase in cord length formation after 36 hrs by Matrigel based tube formation assay; assay type: functional, cell-based; details: Homo sapiens; how it was run: as §1
[15] = target: 72 kDa type IV collagenase (Homo sapiens) (UniProt P08253); test: Stimulation of MMP2 activity in HUVEC assessed as increase in enzyme activity at 10 nM relative to control; assay type: cell-based; how it was run: as §2
[16] = target: Matrix metalloproteinase-9 (Homo sapiens) (UniProt P14780); test: Stimulation of MMP9 activity in HUVEC assessed as increase in enzyme activity at 10 nM relative to control; assay type: cell-based; how it was run: as §2
[17] = target: 72 kDa type IV collagenase (Homo sapiens) (UniProt P08253); test: Stimulation of MMP2 activity in HUVEC assessed as increase in enzyme activity at 100 nM relative to control; how it was run: as §2
[18] = target: Matrix metalloproteinase-9 (Homo sapiens) (UniProt P14780); test: Stimulation of MMP9 activity in HUVEC assessed as increase in enzyme activity at 100 nM relative to control; how it was run: as §2
[19] = target: 72 kDa type IV collagenase (Homo sapiens) (UniProt P08253); test: Stimulation of MMP2 activity in HUVEC assessed as increase in enzyme activity at 1 uM relative to control; how it was run: as §2
[20] = target: Matrix metalloproteinase-9 (Homo sapiens) (UniProt P14780); test: Stimulation of MMP9 activity in HUVEC assessed as increase in enzyme activity at 1 uM relative to control; assay type: cell-based; how it was run: as §2
[21] = target: 72 kDa type IV collagenase (Homo sapiens) (UniProt P08253); test: Stimulation of MMP2 activity in CB1 receptor knockout HUVEC assessed as increase in enzyme activity at 10 nM relative to control; assay type: cell-based; how it was run: as §2
[22] = target: Matrix metalloproteinase-9 (Homo sapiens) (UniProt P14780); test: Stimulation of MMP9 activity in CB1 receptor knockout HUVEC assessed as increase in enzyme activity at 10 nM relative to control; how it was run: as §2
[23] = target: 72 kDa type IV collagenase (Homo sapiens) (UniProt P08253); test: Stimulation of MMP2 activity in CB1 receptor knockout HUVEC assessed as increase in enzyme activity at 100 nM relative to control; assay type: cell-based; how it was run: as §2
[24] = target: Matrix metalloproteinase-9 (Homo sapiens) (UniProt P14780); test: Stimulation of MMP9 activity in CB1 receptor knockout HUVEC assessed as increase in enzyme activity at 100 nM relative to control; how it was run: as §2
[25] = target: 72 kDa type IV collagenase (Homo sapiens) (UniProt P08253); test: Stimulation of MMP2 activity in CB1 receptor knockout HUVEC assessed as increase in enzyme activity at 1 uM relative to control; assay type: cell-based; how it was run: as §2
Cannabinoid receptor 1 = Cannabinoid receptor 1 (Homo sapiens, UniProt P21554); test: Displacement of [3H]CP-55-940 from human recombinant CB1 receptor expressed in COS cells; assay type: cell-based
Cannabinoid receptor 1, sequence (P21554 whole entry): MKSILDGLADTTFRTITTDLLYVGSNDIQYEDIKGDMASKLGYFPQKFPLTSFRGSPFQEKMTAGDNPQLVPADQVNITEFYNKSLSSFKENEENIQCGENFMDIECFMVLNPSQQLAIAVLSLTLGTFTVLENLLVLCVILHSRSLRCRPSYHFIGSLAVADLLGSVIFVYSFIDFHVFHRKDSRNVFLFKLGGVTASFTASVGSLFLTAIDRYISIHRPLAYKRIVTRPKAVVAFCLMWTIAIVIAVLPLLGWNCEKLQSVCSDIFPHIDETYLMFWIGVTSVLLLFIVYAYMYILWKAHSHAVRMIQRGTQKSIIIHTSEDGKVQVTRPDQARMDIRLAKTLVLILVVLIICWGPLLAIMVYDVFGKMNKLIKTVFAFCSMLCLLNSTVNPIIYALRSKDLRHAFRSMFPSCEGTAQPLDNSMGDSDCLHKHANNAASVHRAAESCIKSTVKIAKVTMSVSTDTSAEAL

Cannabinoid receptor 2 = Cannabinoid receptor 2 (Homo sapiens, UniProt P34972); test: Displacement of [3H]CP-55-940 from human recombinant CB2 receptor expressed in COS cells; assay type: cell-based
Cannabinoid receptor 2, sequence (P34972 whole entry): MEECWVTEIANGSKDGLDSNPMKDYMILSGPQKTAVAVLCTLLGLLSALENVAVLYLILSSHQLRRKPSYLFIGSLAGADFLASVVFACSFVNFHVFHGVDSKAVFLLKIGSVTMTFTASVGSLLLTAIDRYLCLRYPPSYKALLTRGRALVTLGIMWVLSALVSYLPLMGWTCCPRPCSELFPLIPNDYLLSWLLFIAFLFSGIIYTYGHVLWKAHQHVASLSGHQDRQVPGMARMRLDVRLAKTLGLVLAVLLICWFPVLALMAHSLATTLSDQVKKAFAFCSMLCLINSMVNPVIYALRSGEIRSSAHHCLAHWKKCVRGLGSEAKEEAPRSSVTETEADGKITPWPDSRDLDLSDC

Compound	Activity [3]	Activity [4]	Activity [5]	Activity (HUVEC [6])	Activity (HUVEC [7])	Activity (HUVEC [8])	Activity (HUVEC [14])	Activity [15]	Activity [16]	Activity [17]	Activity [18]	Activity [19]	Activity [20]	Activity [21]	Activity [22]	Activity [23]	Activity [24]	Activity [25]	also measured
C[C@H](CO)NC(=O)CCC/C=C\C/C=C\C/C=C\C/C=C\CCOC(=O)c1cc(I)ccc1N=[N+]=[N-]	inactive	inactive	inactive	18%	35%	54%	Dose-dependent effect	inactive	inactive	inactive	inactive	inactive	inactive	inactive	inactive	inactive	inactive	inactive	Activity (HUVEC [1]): Dose-dependent effect; Activity (HUVEC [2]): Active; Activity (HUVEC [9]): 21%; Activity (HUVEC [10]): 30%; Activity (HUVEC [11]): 47%; Activity (HUVEC [12]): 8%; Activity (HUVEC [13]): inactive
C[C@H](CO)NC(=O)CCC/C=C\C/C=C\C/C=C\C/C=C\CCOC(=O)c1cccc2c1OC(C)(C(C)(C)C)O2 (stereo partly drawn)	inactive	inactive	inactive	27%	40%	55%	Active	inactive	inactive	inactive	inactive	inactive	inactive	inactive	inactive	inactive	inactive	inactive	pKi (Cannabinoid receptor 1): 5.55; pKi (Cannabinoid receptor 2): 5.99; Activity (HUVEC [12]; Homo sapiens): Active
CCCCC/C=C\C/C=C\C/C=C\C/C=C\CCCC(=O)N[C@H](C)CO	33%	–	–	–	–	–	–	5%	20%	28%	5%	20%	28%	10%	25%	33%	10%	25%	–
